Reference: ChEMBL document CHEMBL5316296, “Indole Derivatives as New Structural Class of Potent and Antiproliferative Inhibitors of Monocarboxylate Transporter 1 (MCT1; SLC16A1)” (J Med Chem, 2023)
Active and inactive are the calls of the source. The calls are words filed in the database; no cut-off is given here.

Legend:
[1] = target: T1, Monocarboxylate transporter 4 (Homo sapiens) (UniProt O15427); experiment: Inhibition of MCT4 in human MDA-MB-231 cells assessed as inhibition of acidic lactate extrusion by measuring reduction in pH at 10 uM incubated for 12 hrs by BCECF-AM dye based fluorescence spectrophotometric analysis; format: cell-based
T1 sequence (whole entry): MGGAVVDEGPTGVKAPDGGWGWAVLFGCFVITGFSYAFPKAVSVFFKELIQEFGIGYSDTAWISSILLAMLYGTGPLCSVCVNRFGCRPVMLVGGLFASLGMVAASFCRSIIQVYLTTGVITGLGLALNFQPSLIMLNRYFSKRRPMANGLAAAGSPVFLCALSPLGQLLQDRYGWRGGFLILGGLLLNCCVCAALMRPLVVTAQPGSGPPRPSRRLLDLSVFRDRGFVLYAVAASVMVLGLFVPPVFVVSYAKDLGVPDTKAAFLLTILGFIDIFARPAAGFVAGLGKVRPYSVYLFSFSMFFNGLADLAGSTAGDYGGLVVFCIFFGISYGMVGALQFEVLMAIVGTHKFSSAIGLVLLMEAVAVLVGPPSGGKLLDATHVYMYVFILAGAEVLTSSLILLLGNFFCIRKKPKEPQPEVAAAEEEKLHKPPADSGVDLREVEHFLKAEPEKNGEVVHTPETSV
In short: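 MDA-MB-231 cells (50,000/well) plated overnight, then treated with 10 μM compound for 12 h at 37 °C. Loaded with BCECF-AM (5 μM, 1 h), washed twice. Intracellular pH from emission ratio against per-plate calibration (pH 4.5–7.5 buffers with 10 μM nigericin and 10 μM valinomycin, 30 min, room temperature).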

NIH3T3 = experiment: Cytotoxicity against mouse NIH3T3 cells assessed as cell viability incubated for 72 hrs by MTT assay; format: toxicity, cell-based; details: nih3t3, 72 h
In short: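 NIH/3T3 murine embryonic fibroblasts (5000/well) screened at 10 and 50 μM compound for 72 h at 37 °C, 5% CO2. MTT readout (1 h), DMSO-dissolved formazan read at 570 nm, 690 nm background. DMSO and culture medium define 0 and 100% viability; at least three independent experiments.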

[2] = Induction of doxorubicin sensitization in human A549 cells expressing MCT1 assessed as doxorubicin GI50 at 100 nM incubated for 72 hrs by MTT assay; format: functional
In short: (§1)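 A-549 cells (~5000/well) given test compound at fixed 50, 100 or 500 nM plus doxorubicin dilution series 50 nM–50 μM. Incubated 72 h at 37 °C, 5% CO2, then MTT readout.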

[3] = Induction of doxorubicin sensitization in human A2780 ADR cells expressing ABCB1 assessed as doxorubicin at 5 uM incubated for 72 hrs by MTT assay; format: functional
In short: (§2)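 ABCB1-expressing A2780/ADR cells (grown in RPMI-1640 with 10% FBS) were exposed to a doxorubicin dilution series, with or without a fixed test-compound level of 1.0, 2.0, 3.5 or 5.0 μM. Viability was read by MTT, with DMSO as 0% and medium as 100%. GI50 values come from at least three independent experiments and are compared with doxorubicin alone on sensitive A2780 cells.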

A549 = experiment: Antiproliferative activity against human A549 cells expressing MCT1 assessed as effect on cell viability incubated for 72 hrs in the presence of glucose by MTT assay; format: functional, cell-based
In short: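 A-549 cells (5000/well) with compound over 72 h; glucose added every 12 h to give 25% or 50% of the original 4.5 g/L. Viability by MTT, absorbance 570 nm (690 nm background). DMSO and culture medium define 0 and 100%; at least three independent experiments.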

A2780 ADR = experiment: Induction of doxorubicin sensitization in human A2780 ADR cells expressing ABCB1 assessed as left shift of the concentration-effect curve at 5 uM incubated for 72 hrs by MTT assay; format: functional, cell-based
In short: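 ABCB1-expressing A2780/ADR cells given test compound at 1.0, 2.0, 3.5 or 5.0 μM with a doxorubicin series; MTT viability readout. Shift of doxorubicin concentration-effect curve compared against parental A2780. DMSO and medium define 0 and 100%; at least three independent experiments.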

[4] = Induction of doxorubicin sensitization in human A2780 ADR cells expressing ABCB1 assessed as doxorubicin at 1 uM incubated for 72 hrs by MTT assay; format: functional; in short: as §2
[5] = Induction of doxorubicin sensitization in human A2780 ADR cells expressing ABCB1 assessed as doxorubicin at 3.5 uM incubated for 72 hrs by MTT assay; format: functional; in short: as §2
[6] = Induction of doxorubicin sensitization in human A2780 ADR cells expressing ABCB1 assessed as doxorubicin at 2 uM incubated for 72 hrs by MTT assay; format: functional; in short: as §2
[7] = Induction of doxorubicin sensitization in human A549 cells expressing MCT1 assessed as doxorubicin GI50 at 50 nM incubated for 72 hrs by MTT assay; format: functional; in short: as §1
[8] = Growth inhibition of human A549 cells expressing MCT1 at 50 uM incubated for 72 hrs by MTT assay relative to control; format: toxicity, cell-based; details: read-out: GI
[9] = Antiproliferative activity against human A2780 ADR cells expressing ABCB1 assessed as growth inhibition incubated for 72 hrs by MTT assay; format: functional

| Structure (SMILES) | inhibition [1] | Activity (NIH3T3) | further results |
| --- | --- | --- | --- |
| COC(=O)/C(C#N)=C/c1cn(CC(=O)Nc2cccc(OC)c2)c2ccccc12 | inactive | Non-Toxic | – |
| N#C/C(=C\c1ccc(O)cc1)C(=O)O [alpha-CYANO-4-HYDROXYCINNAMIC ACID] | – | Non-Toxic | – |
| COC(=O)/C(C#N)=C/c1cn(CC(=O)Nc2ccc(Br)cn2)c2ccccc12 | inactive | Non-Toxic | – |
| COC(=O)/C(C#N)=C/c1cn(CC(=O)Nc2ccc(C)cn2)c2ccccc12 | inactive | Non-Toxic | GI50 [2]: 25.4 nM; GI50 [3]: 12.9 nM; Activity (A549): inactive; Activity (A2780 ADR): Active; GI50 [4]: 516 nM; GI50 [5]: 32.4 nM; GI50 [6]: 165 nM; GI50 [7]: 38.6 nM |
| COC(=O)/C(C#N)=C/c1cn(CC(=O)Nc2ccccn2)c2ccccc12 | inactive | Non-Toxic | – |
| COC(=O)/C(C#N)=C/c1cn(CC(=O)Nc2ccc(OC)cc2)c2ccccc12 | inactive | Non-Toxic | GI50 [2]: 27.7 nM; GI50 [3]: 32.2 nM; Activity (A549): inactive; Activity (A2780 ADR): Active; GI50 [4]: 332 nM; GI50 [5]: 110 nM; GI50 [6]: 214 nM; GI50 [7]: 40 nM |
| O=C(O)C(=O)CBr [BROMOPYRUVATE] | – | – | inhibition at 72 h, 50 µM [8]: ≥ 90% |
| COc1cccc2c1C(=O)c1c(O)c3c(c(O)c1C2=O)C[C@@](O)(C(=O)CO)C[C@@H]3O[C@H]1C[C@H](N)[C@H](O)[C@H](C)O1 [DOXORUBICIN] | – | – | GI50 [9]: 802 nM |
| COC(=O)/C(C#N)=C/c1cn(CC(=O)Nc2ccc(Br)cc2)c2ccccc12 | inactive | Non-Toxic | – |

Second part, led by results:

| inhibition [1] | Structure (SMILES) | Activity (NIH3T3) | further results |
| --- | --- | --- | --- |
| inactive | COC(=O)/C(C#N)=C/c1cn(CC(=O)Nc2ccccc2OC)c2ccccc12 | Non-Toxic | – |
| inactive | COC(=O)/C(C#N)=C/c1cn(CC(=O)Nc2ccccc2C)c2ccccc12 | Non-Toxic | – |
| inactive | COC(=O)/C(C#N)=C/c1cn(CC(=O)Nc2ccccc2)c2ccccc12 | Non-Toxic | – |
| inactive | COC(=O)/C(C#N)=C/c1cn(CC(=O)Nc2cccc3ccccc23)c2ccccc12 | Non-Toxic | – |
| inactive | COC(=O)/C(C#N)=C/c1cn(CC(=O)Nc2ccc(F)cc2)c2ccccc12 | Non-Toxic | – |
| inactive | COC(=O)/C(C#N)=C/c1cn(CC(=O)Nc2c(Cl)cccc2Cl)c2ccccc12 | Non-Toxic | – |
| inactive | COC(=O)/C(C#N)=C/c1cn(CC(=O)Nc2ccc(C)cc2)c2ccccc12 | Non-Toxic | – |
| inactive | COC(=O)/C(C#N)=C/c1cn(CC(=O)Nc2ccc(Cl)cc2)c2ccccc12 | Non-Toxic | – |
| inactive | COC(=O)/C(C#N)=C/c1cn(CC(=O)Nc2ccc3ccccc3c2)c2ccccc12 | Non-Toxic | – |
| inactive | COC(=O)/C(C#N)=C/c1cn(CC(=O)Nc2cccnc2)c2ccccc12 | Non-Toxic | – |
